Measured values published in ChEMBL document CHEMBL1124196, “Etodolac, a novel antiinflammatory agent. The syntheses and biological evaluation of its metabolites” (J Med Chem, 1988).
pIC50: −log10 of the molar value.

Assays:
[1] = Evaluated in vitro for its ability to inhibit prostaglandin E2 production in cultured chondrocyte cells at 25 mg/kg dose; format: functional, organism-based; conditions: Rattus norvegicus
[2] = tested on: Rattus norvegicus; test: Evaluated for the inhibition of adjuvant-induced hind paw edema in rats at 25 mg/kg dose; format: functional
Procedure, shortened: (§1)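 Male Sprague-Dawley rats (180-200 g), groups of 10; 0.1 mL Freund's complete adjuvant (0.5 mg killed, dried Mycobacterium butyricum in mineral oil) intradermally into left hindpaw. Compound or vehicle (0.5% Tween 80 in water) by gastric lavage just before FCA (day 0) and at 24 and 48 h. Paw volume by plethysmometer before FCA and on day 3; % inhibition of mean edema versus control.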

[3] = Evaluated in vitro for its ability to inhibit prostaglandin E2 production in cultured chondrocyte cells at 12 mg/kg dose; format: functional, organism-based; conditions: Rattus norvegicus
[4] = tested on: Rattus norvegicus; test: Evaluated for the inhibition of adjuvant-induced hind paw edema in rats at 12 mg/kg dose; format: functional; procedure, shortened: as §1

CCc1cccc2c3c([nH]c12)C(CC)(CC(=O)O)OCC3=O (stereo not drawn)
pIC50 [1]: 6.73 | inhibition in vivo at 25 mg/kg [2]: 21%

CCc1cccc2c3c([nH]c12)C(CC)(CC(=O)O)OCC3NC(N)=O (stereo not drawn) [4-UREIDOETODOLAC]
pIC50 [1]: < 4.00

CCc1c(O)ccc2c3c([nH]c12)C(CC)(CC(=O)O)OCC3 (stereo not drawn) [7-HYDROXYETODOLAC]
pIC50 [3]: 4.30 | inhibition in vivo at 12 mg/kg [4]: 8%

CCC1(CC(=O)O)OCCc2c1[nH]c1c(C(C)O)cccc21 (stereo not drawn) [8-(1-HYDROXYETHYL)ETODOLAC]
pIC50 [1]: 5.70 | inhibition in vivo at 25 mg/kg [2]: 14%

CCc1cccc2c3c(n(C)c12)C(CC)(CC(=O)O)OCC3 (stereo not drawn)
pIC50 [1]: 4.60 | inhibition in vivo at 25 mg/kg [2]: 11%

CCc1cccc2c3c([nH]c12)C(CC)(CC(=O)O)OCC3 (stereo not drawn) [ETODOLAC]
pIC50 [1]: 7.60 | inhibition in vivo at 25 mg/kg [2]: 65%

CCc1cc(O)cc2c3c([nH]c12)C(CC)(CC(=O)O)OCC3 (stereo not drawn) [6-HYDROXYETODOLAC]
pIC50 [1]: 5.19 | inhibition in vivo at 25 mg/kg [2]: 10%
